Reference: ChEMBL document CHEMBL4311956, “A Qualified Success: Discovery of a New Series of ATAD2 Bromodomain Inhibitors with a Novel Binding Mode Using High-Throughput Screening and Hit Qualification” (J Med Chem, 2019)
Active and inactive are the calls of the source. The calls are words filed in the database; no cut-off is given here.

Experiments:
[1] = target: T1, ATPase family AAA domain-containing protein 2 (Homo sapiens, UniProt Q6PL18); test: Displacement of SGRG-K(Ac)-GG-K(Ac)-GLG-K(Ac)-GGAKRHRKV-biotin) from His6/FLAG-tagged TEV fused ATAD2 bromodomain (981 to 1121 residues) (unknown origin) expressed in Escherichia coli BL21(DE3) cells after 30 mins by TR-FRET assay
T1 sequence (Q6PL18 whole entry): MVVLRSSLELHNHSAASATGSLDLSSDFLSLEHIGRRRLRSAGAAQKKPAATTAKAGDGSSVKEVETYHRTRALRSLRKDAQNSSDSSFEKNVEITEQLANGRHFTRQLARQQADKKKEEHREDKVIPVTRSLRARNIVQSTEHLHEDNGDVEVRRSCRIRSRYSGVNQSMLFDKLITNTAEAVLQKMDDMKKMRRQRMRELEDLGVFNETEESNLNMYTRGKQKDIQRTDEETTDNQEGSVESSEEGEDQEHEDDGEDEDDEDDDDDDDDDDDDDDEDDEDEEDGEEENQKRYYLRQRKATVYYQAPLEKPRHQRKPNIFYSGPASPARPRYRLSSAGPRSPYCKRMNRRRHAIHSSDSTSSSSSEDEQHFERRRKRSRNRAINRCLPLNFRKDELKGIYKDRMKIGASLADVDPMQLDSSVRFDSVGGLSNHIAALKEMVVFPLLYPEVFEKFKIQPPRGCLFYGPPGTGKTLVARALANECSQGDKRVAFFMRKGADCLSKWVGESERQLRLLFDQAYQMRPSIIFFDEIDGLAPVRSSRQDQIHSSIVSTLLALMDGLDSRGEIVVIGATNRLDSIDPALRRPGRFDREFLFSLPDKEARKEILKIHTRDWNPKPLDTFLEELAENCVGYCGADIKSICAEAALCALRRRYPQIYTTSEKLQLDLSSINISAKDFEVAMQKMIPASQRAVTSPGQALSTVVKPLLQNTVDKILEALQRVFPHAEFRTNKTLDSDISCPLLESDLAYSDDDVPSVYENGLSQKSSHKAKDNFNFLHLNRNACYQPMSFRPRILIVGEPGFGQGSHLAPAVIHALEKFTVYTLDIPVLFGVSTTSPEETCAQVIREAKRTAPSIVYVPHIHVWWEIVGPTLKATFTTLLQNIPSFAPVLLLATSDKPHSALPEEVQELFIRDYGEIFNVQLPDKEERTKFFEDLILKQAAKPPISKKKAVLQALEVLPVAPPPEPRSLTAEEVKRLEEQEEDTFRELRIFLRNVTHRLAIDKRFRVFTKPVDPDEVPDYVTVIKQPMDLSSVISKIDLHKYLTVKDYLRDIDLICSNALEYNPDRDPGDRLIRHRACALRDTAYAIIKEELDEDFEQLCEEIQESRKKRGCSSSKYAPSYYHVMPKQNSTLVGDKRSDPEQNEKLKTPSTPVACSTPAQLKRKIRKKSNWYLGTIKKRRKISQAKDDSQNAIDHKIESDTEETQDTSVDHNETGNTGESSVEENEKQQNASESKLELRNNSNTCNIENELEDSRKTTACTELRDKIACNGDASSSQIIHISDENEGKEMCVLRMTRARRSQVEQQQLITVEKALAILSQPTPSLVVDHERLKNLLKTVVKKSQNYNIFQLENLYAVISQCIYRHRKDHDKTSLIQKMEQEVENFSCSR

[2] = target: T2, ATPase family AAA domain-containing protein 2 (Homo sapiens) (UniProt Q6PL18); test: Binding affinity to 15N-labelled ATAD2 (981 to 1108 residues) (unknown origin) at 100 uM by 1H-15N HSQC NMR analysis
T2 sequence (whole entry): T1 sequence (Q6PL18 whole entry)
How it was run: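 15N–1H HSQC spectra of labelled ATAD2 bromodomain recorded with and without compound at 100 μM. Binding is judged from spectral changes.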

[3] = target: Bromodomain-containing protein 4 (Homo sapiens, UniProt O60885, Y97A); test: Displacement of Alexa Fluor 647 labelled ligand from His6-tagged BRD4 BD2 (1 to 477 residues)/BD1 Y97A mutant (unknown origin) after 30 mins by TR-FRET assay
How it was run: (§1)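 BET selectivity by TR-FRET fluoroligand displacement. Uses tandem BET bromodomain constructs carrying a mutation in the non-assayed bromodomain.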

[4] = target: T1, ATPase family AAA domain-containing protein 2; test: (§2) Binding affinity to His6/FLAG-tagged TEV fused ATAD2 bromodomain (950 to 1148 residues) (unknown origin) expressed in Escherichia coli BL21(DE3) cells by surface plasmon resonance
How it was run: (§3)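 SPR screen of concentration–response up to 100 μM. Wild-type ATAD2 and a Y1021A/N1064A mutant lacking the acetyl-lysine binding motif were run in parallel. Hits were classed as binding, nonbinding or linear binding (nonsaturating response, calculated Kd above the top concentration).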

[5] = target: Bromodomain-containing protein 4 (Homo sapiens, UniProt O60885, Y390A); test: Displacement of Alexa Fluor 647 labelled ligand from His6-tagged BRD4 BD1 (1 to 477 residues)/BD2 Y390A mutant (unknown origin) after 30 mins by TR-FRET assay; how it was run: as §1
[6] = target: T2, ATPase family AAA domain-containing protein 2 (Homo sapiens); test: Displacement of SGRG-K(Ac)-GG-K(Ac)-GLG-K(Ac)-GGAKRHRKV-biotin) from His6/FLAG-tagged TEV fused ATAD2 bromodomain (981 to 1121 residues) (unknown origin) expressed in Escherichia coli BL21(DE3) cells at 10 uM after 30 mins by TR-FRET assay relative to control
[7] = target: T2, ATPase family AAA domain-containing protein 2 (Homo sapiens); test: as §2; how it was run: as §3
[8] = target: T1, ATPase family AAA domain-containing protein 2; test: Inhibition of ATAD2 bromodomain in human HUT78 chromatin lysate after 2 hrs by bromosphere competition binding assay
How it was run: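 Bromosphere chemoproteomic assay. Measures competitive inhibition of binding of endogenous full-length ATAD2 from Hut-78 cells.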

[9] = target: T2, ATPase family AAA domain-containing protein 2 (Homo sapiens); test: Displacement of SGRG-K(Ac)-GG-K(Ac)-GLG-K(Ac)-GGAKRHRKV-biotin) from His6/FLAG-tagged TEV fused ATAD2 bromodomain (981 to 1121 residues) (unknown origin) expressed in Escherichia coli BL21(DE3) cells at 100 to 300 uM after 30 mins by TR-FRET assay relative to control

SMILES	IC50 [1]	Activity [2]	IC50 [3]	Kd [4]	IC50 [5]	inhibition [6]	Activity [7]	IC50 [8]	pIC50 [1]	Activity [9]
Cc1ccc(NC(=O)CN2C(=O)NC(C)(C3CC3)C2=O)cc1S(=O)(=O)N1CCCCC1 (centres undefined)	12.6 µM	Active	> 50.1 µM	20 µM	> 50.1 µM	52%				
CCC(=O)Nc1ccc(Br)c(S(=O)(=O)N2CCCCC2)c1	15.8 µM									
CCC(=O)Nc1ccc(C(F)(F)F)c(S(=O)(=O)N2CCCCC2)c1	> 1000 µM									
O=C(CNC(=O)C1CCCCC1)Nc1ccc(Cl)c(S(=O)(=O)N2CCCCC2)c1	> 100 µM	Active	> 50.1 µM		> 50.1 µM	29%	Active			
CN(C)S(=O)(=O)c1cc(NC(=O)CN2C(=O)NC3(CCCc4ccccc43)C2=O)ccc1Cl (centres undefined)	5.01 µM	Active	> 50.1 µM	7.94 µM	> 50.1 µM	52%				
Cc1[nH]c(=O)c(C#N)c(C)c1CCC(=O)Nc1ccc(Cl)c(S(=O)(=O)N2CCCCC2)c1	1.26 µM	Active	> 50.1 µM	6.31 µM	> 50.1 µM	77%		15.8 µM		
Cc1ccc(C2(C)NC(=O)N(CC(=O)Nc3ccc(C)c(S(=O)(=O)N4CCCCC4)c3)C2=O)cc1 (centres undefined)	10 µM	Active	> 50.1 µM	12.6 µM	5.01 µM	33%				
CCC(=O)Nc1ccc(C#N)c(S(=O)(=O)N2CCCCC2)c1	> 1000 µM									
CCC(=O)Nc1ccc(O)c(S(=O)(=O)N2CCCCC2)c1	> 1000 µM									
CC1(C2CC2)NC(=O)N(CC(=O)Nc2cccc(S(=O)(=O)N3CCCCC3)c2)C1=O (racemic)	> 100 µM		31.6 µM		> 50.1 µM					
CCC(=O)Nc1ccc(N)c(S(=O)(=O)N2CCCCC2)c1	> 1000 µM									
Cc1ccccc1C(=O)NCC(=O)Nc1ccc(C)c(S(=O)(=O)N2CCCCCC2)c1	12.6 µM	Active	> 50.1 µM	31.6 µM	> 50.1 µM	39%		39.8 µM		
O=C(CCNC(=O)c1ccccc1)Nc1ccc(Cl)c(S(=O)(=O)N2CCCCC2)c1	> 100 µM	Active	39.8 µM	50.1 µM	> 50.1 µM	27%				
CCC(=O)Nc1ccc(F)c(S(=O)(=O)N2CCCCC2)c1	> 1000 µM									
CC1(C2CC2)NC(=O)N(CC(=O)Nc2ccc(Cl)c(S(=O)(=O)N3CCCCC3)c2)C1=O (racemic) [listing 1 of 2 here]		Active				79%				
COc1ccc(NC(=O)CN2C(=O)NC(C)(C3CC3)C2=O)cc1S(=O)(=O)N1CCCCC1 (racemic)	> 100 µM		> 50.1 µM		> 50.1 µM					

SMILES	IC50 [1]	Activity [2]	IC50 [3]	Kd [4]	IC50 [5]	inhibition [6]	Activity [7]	IC50 [8]	pIC50 [1]	Activity [9]
CC1(C2CC2)NC(=O)N(CC(=O)Nc2ccc(Cl)c(S(=O)(=O)N3CCCCC3)c2)C1=O (stereo in doubt; 19)			> 50.1 µM		> 50.1 µM				5.9	
CC1(C2CC2)NC(=O)N(CC(=O)Nc2ccc(Cl)c(S(=O)(=O)N3CCCCC3)c2)C1=O (stereo in doubt; 18)			31.6 µM		10 µM				5.9	
Cc1ccc(NC(=O)CN2C(=O)CN(C)C2=O)cc1S(=O)(=O)N1CCCCC1	50.1 µM	Active	> 501 µM	50.1 µM	> 501 µM	30%				
CC1(C2CC2)NC(=O)N(CC(=O)Nc2ccc(C(F)(F)F)c(S(=O)(=O)N3CCCCC3)c2)C1=O (racemic)	10 µM		25.1 µM		> 50.1 µM					
CCC(=O)Nc1ccc(OC)c(S(=O)(=O)N2CCCCC2)c1	> 1000 µM									
Cc1ccc(NC(=O)CN2C(=O)NC3(CCc4ccccc43)C2=O)cc1S(=O)(=O)N1CCCCC1 (centres undefined)	7.94 µM	Active	> 50.1 µM	15.8 µM	> 50.1 µM	61%				
CC1(C2CC2)NC(=O)N(CC(=O)Nc2ccc(Cl)c(S(=O)(=O)N3CCCCC3)c2)C1=O (racemic) [listing 2 of 2 here]	1.26 µM		50.1 µM	2 µM	> 50.1 µM			15.8 µM		
CSCCC1NC(=O)N(CC(=O)Nc2ccc(Cl)c(S(=O)(=O)N3CCOCC3)c2)C1=O (centres undefined)	10 µM	Active	> 50.1 µM	15.8 µM	> 50.1 µM	30 to 40%				
Cc1ccc(NC(=O)CN2C(=O)NC(C)(C)C2=O)cc1S(=O)(=O)N1CCCCCC1	10 µM	Active	> 50.1 µM	7.94 µM	> 50.1 µM	58%				
O=C(CN1C(=O)NC(CCc2ccccc2)C1=O)Nc1ccc(Cl)c(S(=O)(=O)N2CCCCC2)c1 (centres undefined)	3.16 µM	Active	> 50.1 µM		> 50.1 µM	48%	Active			
CCN(CC)S(=O)(=O)c1cc(NC(=O)CN2C(=O)NC(C)(c3ccccc3)C2=O)ccc1C (centres undefined)	31.6 µM	Active	39.8 µM	50.1 µM	> 501 µM	29%				
CCC(=O)Nc1ccc(CC)c(S(=O)(=O)N2CCCCC2)c1	> 1000 µM									
Cc1ccc(NC(=O)CN2C(=O)NC(Cc3ccccc3)C2=O)cc1S(=O)(=O)N1CCCCC1 (centres undefined)	> 100 µM	Active	> 50.1 µM		> 50.1 µM	18%	Active			
CCC(=O)Nc1ccc(Cl)c(S(=O)(=O)N2CCCCC2)c1	79.4 µM									45 to 55%
O=C(CCNC1=NS(=O)(=O)c2ccccc21)Nc1ccc(Cl)c(S(=O)(=O)N2CCCC2)c1	10 µM	Active	> 50.1 µM	15.8 µM	> 50.1 µM	47%				
